Laboratory results from ChEMBL document CHEMBL1157082, “Sesquiterpenes from Oplopanax horridus” (J Nat Prod, 2010).
≈ marks a conversion by molar mass, not a printed value.

Legend:
[1] = test system: Mycobacterium tuberculosis; assay: Antituberculosis activity against Mycobacterium tuberculosis Erdman by microplate alamar blue assay; format: functional
Method in brief: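 MIC read by microplate Alamar Blue assay against virulent M. tuberculosis Erdman (ATCC 35801). Rifampin served as positive control. Crude fractions were scored as percent inhibition at several concentrations, and pure isolates as MICs.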

Vero = assay: Cytotoxicity against african green monkey Vero cells; format: cell-based; settings: chlorocebus sabaeus
Method in brief: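 IC50 in Vero cells, run alongside the MIC assay. Test concentrations were at or below 1% of the maximum achievable stock concentration in DMSO.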

[2] = test system: Mycobacterium tuberculosis; assay: Antituberculosis activity against Mycobacterium tuberculosis H37Ra by microplate alamar blue assay; format: functional
[3] = Selectivity index, ratio of IC50 for african green monkey Vero cells to MIC for Mycobacterium tuberculosis Erdman; format: functional

| Structure (SMILES) | MIC [1] [µg/mL] | Activity (Vero) | MIC [2] [µg/mL] | Selectivity Index [3] |
| --- | --- | --- | --- | --- |
| C=C[C@@](C)(O)CC[C@@H](O)[C@]1(C)CC[C@H](C(C)(C)O)O1 (relative stereo) [NEROPLOFUROL] | > 128 | Non-toxic | – | – |
| c1cc2c(cc1[C@H]1OC[C@H]3[C@@H]1CO[C@@H]3c1ccc3c(c1)OCO3)OCO2 [SESAMIN] | – | – | > 200 | – |
| CCCCCCC/C=C\[C@H](O)C#CC#C[C@@H](O)CC [OPLOPANDIOL] | 61.5 (≈ 234 µM) | Non-toxic | – | 6.2 |
| C=CC1(C)CC/C=C(/C)CCC(C(C)(C)O)O1 (stereo not given) [NEROPLOMACROL] | > 128 | Non-toxic | – | – |
| C=C[C@@H](O)C#CC#C[C@@H](O)/C=C\CCCCCCC [FALCARINDIOL] | 6.2 (≈ 23.8 µM) | Non-toxic | – | – |
